# Active and inactive are the calls of the source.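 How the source made its calls, unless noted: active means fluorescence slope higher than the sample average by over 3 SD (cut at about -0.22 in these data, passing the limit was not always enough); inactive means the rest.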
# How the values were obtained:
# [1] = inhibitors of TNFa-induced NFkB p65 translocation, primary screen, imaging, HUVEC, MLSMR starter and 10KST1 sets (AID 438;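 active means inhibition above 20% together with a positive visual image hit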;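 further: compound added about 3h40 before a 20 min TNFalpha stimulation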;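 on inhibition: signal is the nuclear over cytoplasmic p65 intensity ratio per well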); details: HUVEC TNFa-induced p65 nuclear translocation; cell count: measured here: nuclei count (cytotoxicity indicator), at 2.08 µM; inhibition: at 2 µM, stronger effect = higher value, 0% TNFa-plus-vehicle, 100% no-TNFa wells
# [2] = endothelial E-selectin expression blockers – imaging, HUVEC, immunofluorescence, MLSMR starter and 10KST1 sets, primary screen (AID 487;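 active means visually confirmed hit in the image check and inhibition above 20%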;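 on inhibition: signal is fraction of cell area covered by stained E-selectin grains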;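 on nuclei count: 100% = median nuclei count of all wells on the same plate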); details: HUVEC TNFalpha-induced E-selectin immunofluorescence imaging, at 2 µM; inhibition: stronger effect = higher value; nuclei count: measured here: cell number, toxicity
# [3] = Primary imaging screen for DUSP6 inhibitors that restore phospho-Erk in transfected HeLa cells, chemical complementation (AID 609;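 active means compounds giving at least 50% inhibition in the cell-based MKP-3 phosphatase rescue imaging test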;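 on inhibition: phospho-Erk level distribution per well compared with pooled transfected vehicle control wells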); details: HeLa MKP-3 transfected, phospho-Erk imaging KS statistic, at 10 µM, cells stimulated with TPA for 15 min
# [4] = target: Dual specificity protein phosphatase 6 (Homo sapiens) (UniProt Q16828); assay: as above; details: HeLa MKP-3 transfected, phospho-Erk imaging KS statistic; at 10 µM; stronger effect = higher value; cells stimulated with TPA for 15 min
# [5] = target: Voltage-gated potassium channel subunit beta-2 (Rattus norvegicus) (UniProt P62483); assay: inhibitors of rat Kvbeta2 reductase activity – biochemical, NADPH fluorescence, primary screen (AID 622); details: recombinant KvBeta, 4-cyanobenzaldehyde reduction, at 10 µM, stronger effect = higher value;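 further: slope of raw intensity against log time taken from 70 to 1610 s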
# [6] = target: Voltage-gated potassium channel subunit beta-2 (Rattus norvegicus) (UniProt P62483); assay: enhancers of rat Kvbeta2 NADPH turnover – biochemical, NADPH fluorescence, primary screen (AID 623;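 active means NADPH fluorescence slope more negative than the mean of all samples by about 3 SD, 99.7% confidence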;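 further: fluorescence intensity change per second fitted from 20 to 320 s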); details: Recombinant KvBeta, NADPH fluorescence decrease slope, 10 min; at 10 µM; stronger effect = lower value
# [7] = target: Muscarinic acetylcholine receptor M4 (Homo sapiens) (UniProt P08173); assay: M4-linked GIRK flux change, two-sided – cell-based, HEK293 M4/GIRK, thallium flux, BTC-AM, M4 allosteric agonist project, primary screen (AID 625;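 active means fluorescence slope after compound addition differing from the mean of all tested samples at 99.7% confidence, mostly higher but some lower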;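 further: thallium influx through GIRK channels coupled to M4 in HEK293 cells with BTC-AM dye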); details: at 10 µM, actives lie on both sides
# In short: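 Material: HEK293 cells with M4 receptor and GIRK channels; Times: cells overnight at 37 °C, BTC-AM loading 1 h, reads 2 min total; Technique: kinetic BTC-AM fluorescence sampled at 1 Hz, 10 s pre-addition baseline; Read-out basis: slope over 15–24 s of trace normalized to starting intensity; Controls: carbachol positive, DMSO negative.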
# [8] = inhibitors of larval lipid processing in zebrafish, primary screen, whole organism, PED6 fluorescence, gall bladder and intestine (AID 686;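 active means a full or partial loss of lipid-probe fluorescence in the fish gall bladder, intestine or both, judged by eye; inactive means no fluorescence loss, or compound toxic to the fish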;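 further: larvae 5 to 7 days old with five fish per well; signal comes from phospholipase A2 cleavage of quenched PED6 carried via bile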); details: Zebrafish larvae PED6 lipid processing, fluorescence scoring; screened at 20 µM (by protocol)
# In short: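 Incubation: overnight exposure of larvae to compound plus PED6 / Test system: live zebrafish larvae aged 5-7 days, whole organism / Amount: 5 larvae per well / Read-out basis: visual per-well fluorescence inhibition score / Signal: visual fluorescence microscopy scoring of gall bladder, gut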
# [9] = loss of swimming-algae plug formation – whole organism, Chlamydomonas reinhardtii, WT vs cilia-less mutant, absorbance, 96-well, primary screen (AID 463189;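 active means inhibition at or above 50% relative to wild type and mutant plate controls; inactive means inhibition below 50%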;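 further: 0% = wild type cc124 cells in DMSO and 100% = ciliumless bld1 mutant cells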); details: Chlamydomonas reinhardtii gravitaxis, OD600 absorbance, 2 days; at 10 µM; stronger effect = higher value
# [10] = measured here: cell density z-score
# [11] = measured here: nuclear c-Myc green intensity z-score
# [12] = measured here: nuclear pErk red intensity z-score, stronger effect = higher value
# Voltage-gated potassium channel subunit beta-2 (Rattus norvegicus), sequence (P62483 whole entry, looked up): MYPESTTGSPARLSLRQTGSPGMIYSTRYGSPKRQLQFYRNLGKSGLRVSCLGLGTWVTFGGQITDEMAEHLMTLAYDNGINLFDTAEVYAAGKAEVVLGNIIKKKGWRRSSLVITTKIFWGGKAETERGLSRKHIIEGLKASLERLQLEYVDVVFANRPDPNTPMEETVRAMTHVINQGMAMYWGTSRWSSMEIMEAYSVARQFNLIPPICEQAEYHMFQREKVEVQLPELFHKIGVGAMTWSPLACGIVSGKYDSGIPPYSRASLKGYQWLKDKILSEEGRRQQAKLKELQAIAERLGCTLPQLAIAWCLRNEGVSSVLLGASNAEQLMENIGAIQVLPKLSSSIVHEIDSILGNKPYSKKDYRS
# Dual specificity protein phosphatase 6 (Homo sapiens), sequence (Q16828 whole entry, looked up): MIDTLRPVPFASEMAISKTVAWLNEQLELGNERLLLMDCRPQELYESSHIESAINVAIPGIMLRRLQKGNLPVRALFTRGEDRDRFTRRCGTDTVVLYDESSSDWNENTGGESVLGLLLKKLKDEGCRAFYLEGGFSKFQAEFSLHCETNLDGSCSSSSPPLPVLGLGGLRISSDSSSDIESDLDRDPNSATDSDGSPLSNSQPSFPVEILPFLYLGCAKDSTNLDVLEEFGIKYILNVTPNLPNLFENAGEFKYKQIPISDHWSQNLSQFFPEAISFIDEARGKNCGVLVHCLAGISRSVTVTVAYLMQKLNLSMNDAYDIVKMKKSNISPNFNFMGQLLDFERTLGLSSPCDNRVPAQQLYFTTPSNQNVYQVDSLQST
# Muscarinic acetylcholine receptor M4 (Homo sapiens), sequence (P08173 whole entry, looked up): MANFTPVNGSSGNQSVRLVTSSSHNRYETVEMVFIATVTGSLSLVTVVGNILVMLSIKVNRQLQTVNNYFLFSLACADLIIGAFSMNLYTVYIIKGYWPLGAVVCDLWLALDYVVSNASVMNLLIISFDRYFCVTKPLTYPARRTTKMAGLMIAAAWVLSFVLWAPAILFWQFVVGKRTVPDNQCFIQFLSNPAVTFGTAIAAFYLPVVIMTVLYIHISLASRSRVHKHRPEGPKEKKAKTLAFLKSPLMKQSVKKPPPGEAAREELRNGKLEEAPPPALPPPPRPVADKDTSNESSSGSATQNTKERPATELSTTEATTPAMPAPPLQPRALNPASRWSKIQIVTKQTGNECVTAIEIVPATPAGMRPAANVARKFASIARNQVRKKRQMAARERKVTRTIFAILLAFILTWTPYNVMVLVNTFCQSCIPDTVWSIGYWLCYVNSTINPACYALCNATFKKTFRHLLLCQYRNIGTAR
smiles,measurement,setting,value
COCC(C)Nc1ncnc2c1cnn2-c1ccc(Cl)cc1 (stereo not given),cell count,[1],607
same,inhibition,[1],-19.2% (inactive)
same,inhibition,[2],-34.4% (inactive)
same,nuclei count,[2],170%
same,z-score,[3]; [10],1.51
same,z-score,[3]; [11],-0.865
same,z-score,[3]; [12],0.282
same,inhibition,[4],3.42% (inactive)
same,fluorescence slope,[5],-0.398 (inactive)
same,NADPH fluorescence slope,[6],-1.2e-05 (inactive)
same,fluorescence slope,[7],0.00516 (inactive)
same,outcome,[8],inactive
same,inhibition,[9],18.7% (inactive)
CCN(CC)CCN1C(=O)C(O)=C(C(=O)c2cc3ccccc3o2)C1c1cccnc1 (stereo not given),cell count,[1],423
same,inhibition,[1],-6.8% (inactive)
same,inhibition,[2],14.8% (inactive)
same,nuclei count,[2],163%
same,z-score,[3]; [10],-0.472
same,z-score,[3]; [11],-0.722
same,z-score,[3]; [12],-0.061
same,inhibition,[4],3.56% (inactive)
same,fluorescence slope,[5],-0.431 (inactive)
same,NADPH fluorescence slope,[6],-0.000135 (inactive)
same,fluorescence slope,[7],0.00445 (inactive)
same,outcome,[8],inactive
same,inhibition,[9],-8.96% (inactive)
Cn1c(=O)c2c(nc(NCc3ccc4c(c3)OCO4)n2Cc2ccccc2Cl)n(C)c1=O,cell count,[1],634
same,inhibition,[1],-6% (inactive)
same,inhibition,[2],-29.1% (inactive)
same,nuclei count,[2],104%
same,z-score,[3]; [10],0.0435
same,z-score,[3]; [11],2.04
same,z-score,[3]; [12],0.82
same,inhibition,[4],-2.09% (inactive)
same,fluorescence slope,[5],-0.41 (inactive)
same,NADPH fluorescence slope,[6],-9.6e-06 (inactive)
same,fluorescence slope,[7],0.00449 (inactive)
same,outcome,[8],inactive
same,inhibition,[9],-8.68% (inactive)
COC(=O)CSc1nc(N)nc(C)c1Br,cell count,[1],688
same,inhibition,[1],-10% (inactive)
same,inhibition,[2],23.8% (inactive)
same,nuclei count,[2],150%
same,z-score,[3]; [10],0.424
same,z-score,[3]; [11],0.473
same,z-score,[3]; [12],0.0816
same,inhibition,[4],-3.95% (inactive)
same,fluorescence slope,[5],-0.429 (inactive)
same,NADPH fluorescence slope,[6],-3.4e-05 (inactive)
same,fluorescence slope,[7],0.00418 (inactive)
same,outcome,[8],inactive
same,inhibition,[9],-4.73% (inactive)
CC(C)Cc1[nH]c(=O)c(C#N)c2c1COC(C)(C)C2,cell count,[1],568
same,inhibition,[1],-11.1% (inactive)
same,inhibition,[2],-69.9% (inactive)
same,nuclei count,[2],141%
same,z-score,[3]; [10],0.028
same,z-score,[3]; [11],-0.951
same,z-score,[3]; [12],-0.389
same,inhibition,[4],-13.3% (inactive)
same,fluorescence slope,[5],-0.43 (inactive)
same,NADPH fluorescence slope,[6],-5.3e-05 (inactive)
same,fluorescence slope,[7],0.00369 (inactive)
same,outcome,[8],inactive
same,inhibition,[9],23.1% (inactive)
CC12CN3CC(C)(CN(C1)C3c1ccc(Br)cc1O)C2 (stereo not given),cell count,[1],576
same,inhibition,[1],-3% (inactive)
same,inhibition,[2],-162% (inactive)
same,nuclei count,[2],138%
same,z-score,[3]; [10],0.885
same,z-score,[3]; [11],-1.75
same,z-score,[3]; [12],-1.65
same,inhibition,[4],5.42% (inactive)
same,fluorescence slope,[5],-0.472 (inactive)
same,NADPH fluorescence slope,[6],-8.8e-05 (inactive)
same,fluorescence slope,[7],0.00399 (inactive)
same,outcome,[8],inactive
same,inhibition,[9],4.37% (inactive)
COC(=O)c1c(C)[nH]c(C(=O)OCc2ccc(F)cc2)c1C,cell count,[1],693
same,inhibition,[1],-3.8% (inactive)
same,inhibition,[2],50.5% (inactive)
same,nuclei count,[2],160%
same,z-score,[3]; [10],-0.559
same,z-score,[3]; [11],-1.43
same,z-score,[3]; [12],-0.0192
same,inhibition,[4],7.21% (inactive)
same,fluorescence slope,[5],-0.461 (inactive)
same,NADPH fluorescence slope,[6],-1.9e-05 (inactive)
same,fluorescence slope,[7],0.00635 (inactive)
same,outcome,[8],inactive
same,inhibition,[9],80.6% (active)
COC(=O)C(NC(=O)c1ccco1)(Nc1ccc(Br)cn1)C(F)(F)F (stereo not given),cell count,[1],717
same,inhibition,[1],-8.8% (inactive)
same,inhibition,[2],13.2% (inactive)
same,nuclei count,[2],147%
same,z-score,[3]; [10],-0.772
same,z-score,[3]; [11],-0.373
same,z-score,[3]; [12],1.11
same,inhibition,[4],-5.81% (inactive)
same,fluorescence slope,[5],-0.457 (inactive)
same,NADPH fluorescence slope,[6],-6.6e-05 (inactive)
same,fluorescence slope,[7],0.00446 (inactive)
same,outcome,[8],inactive
same,inhibition,[9],4.54% (inactive)
CCN(CC)CCCN1C(=O)C(=O)/C(=C(/O)c2ccccc2)C1c1cc(OC)ccc1OC (stereo not given),cell count,[1],414
same,inhibition,[1],-1.4% (inactive)
same,inhibition,[2],-75.8% (inactive)
same,nuclei count,[2],153%
same,z-score,[3]; [10],-0.00303
same,z-score,[3]; [11],-1.03
same,z-score,[3]; [12],1.76
same,inhibition,[4],1.48% (inactive)
same,fluorescence slope,[5],-0.469 (inactive)
same,NADPH fluorescence slope,[6],-0.000138 (inactive)
same,fluorescence slope,[7],0.00498 (inactive)
same,outcome,[8],inactive
same,inhibition,[9],32.7% (inactive)
O=C(C1=C(O)C(=O)N(CCCN2CCOCC2)C1c1ccccn1)c1cc2ccccc2o1 (stereo not given),cell count,[1],558
same,inhibition,[1],-4.5% (inactive)
same,inhibition,[2],55.2% (inactive)
same,nuclei count,[2],95.5%
same,z-score,[3]; [10],0.823
same,z-score,[3]; [11],0.459
same,z-score,[3]; [12],-0.11
same,inhibition,[4],12.7% (inactive)
same,fluorescence slope,[5],-0.441 (inactive)
same,NADPH fluorescence slope,[6],-0.000374 (active)
same,fluorescence slope,[7],0.0054 (inactive)
same,outcome,[8],inactive
same,inhibition,[9],23.5% (inactive)
